Holding throughout (type): cell-based
Assay [1] addresses GABA-A receptor; alpha-1/beta-3/gamma-2 (Homo sapiens) (UniProt P14867+P18507+P28472). Kind of assay: Efficacy was measured as modulation of the current in response to GABA at hGABA alpha-1-beta-3-gamma-2 receptor expressed in Xenopus oocytes. The conditions noted are these: Oocyte. Put shortly: (§1)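 Two-electrode voltage clamp on Xenopus oocytes expressing each receptor combination. […] Value is percent increase or decrease of the EC20 GABA current.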

The target of assay [2] is T1, GABA-A receptor; alpha-5/beta-3/gamma-2 (Homo sapiens, UniProt P18507+P28472+P31644).
T1 sequence (P18507 whole entry): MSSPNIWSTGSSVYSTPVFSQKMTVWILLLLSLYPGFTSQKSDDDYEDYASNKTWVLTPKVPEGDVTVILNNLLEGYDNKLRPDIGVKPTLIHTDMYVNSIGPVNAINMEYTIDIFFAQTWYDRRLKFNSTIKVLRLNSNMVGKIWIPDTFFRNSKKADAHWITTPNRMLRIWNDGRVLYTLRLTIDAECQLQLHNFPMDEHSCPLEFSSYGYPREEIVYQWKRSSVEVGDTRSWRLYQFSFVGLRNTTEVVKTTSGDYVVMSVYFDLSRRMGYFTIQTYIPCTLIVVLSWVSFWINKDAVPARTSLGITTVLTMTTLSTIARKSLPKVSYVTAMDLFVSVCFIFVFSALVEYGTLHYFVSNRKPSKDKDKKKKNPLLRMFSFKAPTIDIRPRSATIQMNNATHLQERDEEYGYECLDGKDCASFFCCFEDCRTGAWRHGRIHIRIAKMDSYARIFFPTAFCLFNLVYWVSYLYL
T1 sequence (P28472 whole entry): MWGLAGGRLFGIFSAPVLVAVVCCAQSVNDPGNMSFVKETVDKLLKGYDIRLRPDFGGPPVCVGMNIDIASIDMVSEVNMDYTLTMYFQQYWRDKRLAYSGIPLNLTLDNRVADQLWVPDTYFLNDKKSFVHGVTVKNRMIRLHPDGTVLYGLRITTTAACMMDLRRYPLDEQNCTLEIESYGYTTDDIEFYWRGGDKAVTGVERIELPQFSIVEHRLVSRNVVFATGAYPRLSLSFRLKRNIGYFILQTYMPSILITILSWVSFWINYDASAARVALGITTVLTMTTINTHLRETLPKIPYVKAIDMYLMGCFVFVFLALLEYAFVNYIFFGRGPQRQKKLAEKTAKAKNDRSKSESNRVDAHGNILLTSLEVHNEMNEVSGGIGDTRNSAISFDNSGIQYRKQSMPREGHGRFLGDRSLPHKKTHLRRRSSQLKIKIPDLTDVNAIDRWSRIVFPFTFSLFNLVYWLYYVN
T1 sequence (P31644 whole entry): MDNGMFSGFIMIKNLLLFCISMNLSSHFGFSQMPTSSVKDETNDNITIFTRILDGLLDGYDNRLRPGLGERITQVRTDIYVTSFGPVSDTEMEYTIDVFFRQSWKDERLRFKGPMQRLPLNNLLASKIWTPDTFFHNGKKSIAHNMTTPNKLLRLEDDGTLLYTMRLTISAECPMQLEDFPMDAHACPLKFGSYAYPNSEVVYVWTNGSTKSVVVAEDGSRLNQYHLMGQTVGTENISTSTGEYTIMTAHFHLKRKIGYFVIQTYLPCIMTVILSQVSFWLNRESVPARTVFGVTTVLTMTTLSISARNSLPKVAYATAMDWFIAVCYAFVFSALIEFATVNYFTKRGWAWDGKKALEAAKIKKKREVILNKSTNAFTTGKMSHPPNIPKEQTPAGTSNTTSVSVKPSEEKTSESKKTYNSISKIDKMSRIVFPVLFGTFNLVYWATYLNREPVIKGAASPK
Kind of assay: Inhibition of [3H]Ro-151788 binding to recombinant human gamma-aminobutyric-acid A receptor alpha-5-beta-3-gamma-2 subtype expressed in L (tk-) cells.

Assay [3] deals with T2, GABA-A receptor; alpha-2/beta-3/gamma-2 (Homo sapiens, UniProt P18507+P28472+P47869).
T2 sequence (P18507 whole entry): T1 sequence (P18507 whole entry)
T2 sequence (P28472 whole entry): T1 sequence (P28472 whole entry)
T2 sequence (P47869 whole entry): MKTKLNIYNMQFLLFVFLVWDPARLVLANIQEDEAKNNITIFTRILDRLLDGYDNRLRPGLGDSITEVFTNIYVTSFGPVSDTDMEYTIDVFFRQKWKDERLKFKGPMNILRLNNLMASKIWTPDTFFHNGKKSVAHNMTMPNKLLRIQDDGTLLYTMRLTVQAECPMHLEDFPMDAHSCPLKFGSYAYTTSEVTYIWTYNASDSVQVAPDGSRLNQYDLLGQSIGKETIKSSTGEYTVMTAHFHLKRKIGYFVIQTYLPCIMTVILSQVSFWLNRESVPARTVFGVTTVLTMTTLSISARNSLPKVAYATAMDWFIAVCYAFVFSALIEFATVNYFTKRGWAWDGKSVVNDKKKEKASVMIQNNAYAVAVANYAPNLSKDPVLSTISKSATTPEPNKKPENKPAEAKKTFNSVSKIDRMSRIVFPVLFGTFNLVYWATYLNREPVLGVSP
Put plainly: Inhibition of [3H]Ro-151788 binding to recombinant human gamma-aminobutyric acid A receptor alpha-2-beta-3-gamma-2 subtype expressed in L (tk-) cells.

The target of assay [4] is GABA-A receptor; alpha-5/beta-3/gamma-2 (Homo sapiens) (UniProt P18507+P28472+P31644). Kind of assay: Efficacy was measured as modulation of the current in response to GABA at hGABA alpha-5-beta-3-gamma-2 receptor expressed in Xenopus oocytes. The conditions noted are these: Oocyte. The gist of the method:
as §1

Assay [5] addresses T3, GABA-A receptor; alpha-3/beta-3/gamma-2 (Homo sapiens, UniProt P18507+P28472+P34903).
T3 sequence (P18507 whole entry): T1 sequence (P18507 whole entry)
T3 sequence (P28472 whole entry): T1 sequence (P28472 whole entry)
T3 sequence (P34903 whole entry): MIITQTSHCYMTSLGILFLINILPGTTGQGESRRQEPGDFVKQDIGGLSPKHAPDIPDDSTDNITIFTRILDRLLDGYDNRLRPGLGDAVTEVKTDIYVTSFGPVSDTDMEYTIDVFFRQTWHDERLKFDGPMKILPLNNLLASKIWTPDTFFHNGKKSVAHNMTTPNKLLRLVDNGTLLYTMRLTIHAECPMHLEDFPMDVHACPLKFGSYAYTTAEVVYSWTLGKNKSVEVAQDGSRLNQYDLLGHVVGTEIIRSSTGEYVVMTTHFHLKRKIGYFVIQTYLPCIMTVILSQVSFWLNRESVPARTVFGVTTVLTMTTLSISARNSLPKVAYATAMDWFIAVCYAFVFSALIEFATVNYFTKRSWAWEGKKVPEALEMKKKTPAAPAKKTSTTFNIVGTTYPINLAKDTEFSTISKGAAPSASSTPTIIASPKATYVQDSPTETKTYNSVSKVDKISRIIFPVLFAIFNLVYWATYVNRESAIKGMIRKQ
Put plainly: Inhibition of [3H]Ro-151788 binding to recombinant human gamma-aminobutyric-acid A receptor alpha-3-beta-3-gamma-2 subtype expressed in L (tk-) cells.

Assay [6] deals with GABA-A receptor; alpha-3/beta-3/gamma-2 (Homo sapiens) (UniProt P18507+P28472+P34903). Kind of assay: Efficacy was measured as modulation of the current in response to GABA at hGABA alpha-3-beta-3-gamma-2 receptor expressed in Xenopus oocytes. Particulars: Oocyte. The gist of the method:
as §1

Assay [7] concerns the target T4, GABA-A receptor; alpha-1/beta-3/gamma-2 (Homo sapiens, UniProt P14867+P18507+P28472).
T4 sequence (P14867 whole entry): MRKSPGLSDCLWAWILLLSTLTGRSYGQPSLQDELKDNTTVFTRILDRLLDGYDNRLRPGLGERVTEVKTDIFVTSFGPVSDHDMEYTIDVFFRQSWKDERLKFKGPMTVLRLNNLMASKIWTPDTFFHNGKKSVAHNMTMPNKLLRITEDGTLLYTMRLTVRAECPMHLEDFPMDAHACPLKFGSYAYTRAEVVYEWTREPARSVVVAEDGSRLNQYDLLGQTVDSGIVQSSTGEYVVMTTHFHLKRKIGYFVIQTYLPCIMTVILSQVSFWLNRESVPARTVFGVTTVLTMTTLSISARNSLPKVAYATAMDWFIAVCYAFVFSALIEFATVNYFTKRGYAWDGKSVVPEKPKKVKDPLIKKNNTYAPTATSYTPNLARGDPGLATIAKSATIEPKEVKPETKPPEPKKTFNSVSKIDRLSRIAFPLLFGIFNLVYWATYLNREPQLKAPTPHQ
T4 sequence (P18507 whole entry): T1 sequence (P18507 whole entry)
T4 sequence (P28472 whole entry): T1 sequence (P28472 whole entry)
Put plainly: Inhibition of [3H]Ro-151788 binding to recombinant human gamma-aminobutyric-acid A receptor alpha-1-beta-3-gamma-2 subtype expressed in L (tk-) cells.

What is called Ki is a dissociation constant, usually derived from enzyme kinetics or from competition with a known ligand.

Where only a bound is given, the exact number is not on record here.

In the case of `Cc1cc(C)n(COc2nn3c(-c4ccccc4)nnc3c3c2C2CCC3CC2)n1`, the Efficacy in assay [1] stood at 31%; in assay [4], 1%; in assay [6], 7%. In addition, the Ki in assay [2] came to 0.26 nM; in assay [3], 7.5 nM; in assay [5], 2.3 nM; in assay [7], 23 nM.
Regarding `N#Cc1cccc(COc2nn3c(-c4ccccc4)nnc3c3c2C2CCC3CC2)c1`, the Efficacy in assay [1] came to 23%; in assay [4] it was 23%; in assay [6], 38%. The Ki in assay [2] was 7.8 nM; in assay [3] it was 180 nM; in assay [5], 66 nM; in assay [7] it was greater than 1000 nM.
In the case of `c1ccc(COc2nn3c(-c4cccnc4)nnc3c3c2C2CCC3CC2)nc1`, the Efficacy in assay [1] came to 36%; in assay [4], 31%; in assay [6], 9%. In addition, the Ki in assay [2] was found to be 2.7 nM; in assay [3] it was 54 nM; in assay [5] it was 38 nM; in assay [7], 260 nM.
With `c1ccc(-c2nnc3c4c(c(OCc5ncccc5OCC5CC5)nn23)C2CCC4CC2)cc1`, the results for the Efficacy in assay [1], in assay [4] and in assay [6] were 175%, 50% and 139%, respectively. Besides, the Ki turned out to be 0.75 nM in assay [2], 5.6 nM in assay [3], 2.3 nM in assay [5] and 6.9 nM in assay [7].
For the molecule `c1ccc(-c2nnc3c4c(c(OCc5ccccn5)nn23)C2CCC4CC2)cc1`, the Ki was 1.2 nM in assay [2], 26 nM in assay [3], 13 nM in assay [5] and 71 nM in assay [7]. In assay [4], the Efficacy amounted to 18%.
`c1ccc(COc2cccnc2COc2nn3c(-c4ccccc4)nnc3c3c2C2CCC3CC2)cc1`: the results for the Efficacy in assay [1] and in assay [6] were 178% and 132%, respectively. Also, the Ki in assay [2] came to 7 nM; in assay [3] it was 100 nM; in assay [5] it was 20 nM; in assay [7] it was 160 nM.
Regarding `c1ccc(-c2nnc3c4c(c(OCc5cccnc5)nn23)C2CCC4CC2)cc1`, the Efficacy in assay [1] came to 51%; in assay [6], 20%. Further, the Ki in assay [2] turned out to be 6.5 nM; in assay [3] it was 68 nM; in assay [5], 25 nM; in assay [7], 150 nM.
Regarding `COCCOc1cccnc1COc1nn2c(-c3ccccc3)nnc2c2c1C1CCC2CC1`, the Efficacy in assay [1] came out at 77%; in assay [6], 97%. The Ki in assay [2] was found to be 0.5 nM; in assay [3], 9.8 nM; in assay [5] it was 3.9 nM; in assay [7], 13 nM.
For the molecule `c1ccc(-c2nnc3c4c(c(OCn5cccn5)nn23)C2CCC4CC2)cc1`, the Efficacy in assay [1] was determined as 76%; in assay [6], 0%. Moreover, the inhibitory constant (Ki) came out at 2.7 nM in assay [2], 43 nM in assay [3], 19 nM in assay [5] and 130 nM in assay [7].
For the molecule `COc1cccc(-c2nnc3c4c(c(OCc5ccccn5)nn23)C2CCC4CC2)c1`, the values for the Efficacy in assay [1] and in assay [6] were 51% and 43%, respectively. The Ki was determined as 6 nM in assay [2], 79 nM in assay [3], 29 nM in assay [5] and 140 nM in assay [7].
With `CN(C)Cc1cccc(COc2nn3c(-c4ccccc4)nnc3c3c2C2CCC3CC2)c1`, the Ki in assay [2] came to 4.5 nM; in assay [3] it was 64 nM; in assay [5], 24 nM; in assay [7], 190 nM. Besides, the Efficacy is -25% in assay [4] and -16% in assay [6].
For `Cc1ccnc(COc2nn3c(-c4ccccc4)nnc3c3c2C2CCC3CC2)c1`, the Efficacy was 41% in assay [1] and 33% in assay [6]. For the same molecule, the Ki in assay [2] is 2 nM; in assay [3] it was 19 nM; in assay [5], 18 nM; in assay [7], 93 nM.

The record behind these values is ChEMBL document CHEMBL1142695, “Discovery of functionally selective 7,8,9,10-tetrahydro-7,10-ethano-1,2,4-triazolo[3,4-a]phthalazines as GABA A receptor agonists at the alpha3 subunit” (J Med Chem, 2005).
